# ChEMBL document CHEMBL5647695, “Cyclin-dependent kinase 9 (CDK9) is a novel prognostic marker and therapeutic target in osteosarcoma” (EBioMedicine, 2019)
# Activity calls are given as the source filed them. The calls are words filed in the database; no cut-off is given here.
# Experiments:
# U2OS [1] = test: Effect on RNAPII total protein expression in human U2OS cells at 2.5 to 20 uM incubated for 48 hrs by Western blot analysis; type: functional, cell-based; conditions: dose 2.5-20 µM
# Outline: (§1)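 Cells seeded in 6-well plates (6 × 10^5 cells/well) and treated with 2.5, 5, 10, 20 μM for 48 h. RIPA lysates resolved by SDS-PAGE and blotted to nitrocellulose. Primary antibodies to CDK9, RNAPII ser2, total RNAPII, MCL-1, BIRC5 and tubulin (1:1000, 4 °C overnight), then IR-dye secondaries; infrared imaging. Densitometry relative to tubulin, mean ± SE in triplicate.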
# U2OS [2] = test: Cytotoxicity against human U2OS cells assessed as inhibition of cell proliferation incubated for 5 days by MTT assay; type: functional, cell-based
# Outline: (§2)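 Cells in RPMI 1640 with 10% FBS, seeded at 4 × 10^3 cells/well in 96-well plates and exposed to 0, 2.5, 5, 10, 20 μM for 5 days. MTT (5 mg/mL stock) added for 4 h at 37 °C; formazan dissolved in acid isopropanol and read at 490 nm. IC50 from the dose–response; mean ± SE of 2 experiments in triplicate.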
# KHOS/NP [3] = test: Cytotoxicity against human KHOS/NP cells assessed as inhibition of cell proliferation incubated for 5 days by MTT assay; type: functional, cell-based; outline: as §2
# U2OS [4] = test: Cytotoxicity against human U2OS cells assessed as morphological changes incubated for 3 days by microscopic analysis; type: functional, cell-based; conditions: dose 2.5-20 µM, time 3.0 day
# Outline: (§3)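 Cells treated with 0, 2.5, 5, 10, 20 μM for 72 h, then examined by light microscopy for morphology and number of viable cells.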
# KHOS/NP [5] = test: Cytotoxicity against human KHOS/NP cells assessed as morphological changes incubated for 3 days by microscopic analysis; type: functional, cell-based; conditions: dose 2.5-20 µM, time 3.0 day; outline: as §3
# U2OS [6] = test: Cytotoxicity against human U2OS cells assessed as reduction in viable cell number incubated for 3 days by microscopic analysis; type: functional, cell-based; conditions: dose 2.5-20 µM, time 3.0 day; outline: as §3
# KHOS/NP [7] = test: Cytotoxicity against human KHOS/NP cells assessed as reduction in viable cell number incubated for 3 days by microscopic analysis; type: functional, cell-based; conditions: dose 2.5-20 µM, time 3.0 day; outline: as §3
# [8] = target: Cyclin-dependent kinase 9 (Homo sapiens) (UniProt P50750); test: Inhibition of CDK9 in human U2OS cells assessed as reduction in phosphorylated RNAPII protein expression at Ser2 residue incubated for 48 hrs by Western blot analysis; type: cell-based; conditions: dose 2.5-20 µM; outline: as §1
# Cyclin-dependent kinase 9 (Homo sapiens), sequence (P50750 whole entry): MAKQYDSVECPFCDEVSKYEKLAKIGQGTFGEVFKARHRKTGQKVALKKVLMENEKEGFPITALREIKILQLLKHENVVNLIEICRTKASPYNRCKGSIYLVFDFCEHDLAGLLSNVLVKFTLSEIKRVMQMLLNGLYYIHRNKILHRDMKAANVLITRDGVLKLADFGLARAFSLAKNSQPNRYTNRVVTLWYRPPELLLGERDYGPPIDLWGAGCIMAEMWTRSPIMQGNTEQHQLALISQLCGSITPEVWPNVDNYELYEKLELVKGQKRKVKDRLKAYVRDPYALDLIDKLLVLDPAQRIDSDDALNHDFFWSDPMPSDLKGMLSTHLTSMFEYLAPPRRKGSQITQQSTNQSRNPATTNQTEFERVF
# [9] = target: Cyclin-dependent kinase 9 (Homo sapiens) (UniProt P50750); test: Inhibition of CDK9 in human KHOS/NP cells assessed as reduction in phosphorylated RNAPII protein expression at Ser2 residue incubated for 48 hrs by Western blot analysis; type: cell-based; conditions: dose 2.5-20 µM; outline: as §1
# [10] = target: Cyclin-dependent kinase 9 (Homo sapiens) (UniProt P50750); test: Inhibition of CDK9 in human U2OS cells assessed as reduction in MCL-1 protein expression incubated for 48 hrs by Western blot analysis; type: cell-based; conditions: dose 2.5-20 µM; outline: as §1
# [11] = target: Cyclin-dependent kinase 9 (Homo sapiens) (UniProt P50750); test: Inhibition of CDK9 in human KHOS/NP cells assessed as reduction in MCL-1 protein expression incubated for 48 hrs by Western blot analysis; type: cell-based; conditions: dose 2.5-20 µM; outline: as §1
# [12] = target: Cyclin-dependent kinase 9 (Homo sapiens) (UniProt P50750); test: Inhibition of CDK9 in human U2OS cells assessed as reduction in BIRC5 protein expression incubated for 48 hrs by Western blot analysis; type: cell-based; conditions: dose 2.5-20 µM; outline: as §1
# [13] = target: Cyclin-dependent kinase 9 (Homo sapiens) (UniProt P50750); test: Inhibition of CDK9 in human KHOS/NP cells assessed as reduction in BIRC5 protein expression incubated for 48 hrs by Western blot analysis; type: cell-based; conditions: dose 2.5-20 µM; outline: as §1
# KHOS/NP [14] = test: Effect on RNAPII total protein expression in human KHOS/NP cells at 2.5 to 20 uM incubated for 48 hrs by Western blot analysis; type: functional, cell-based; conditions: dose 2.5-20 µM; outline: as §1
# U2OS [15] = test: Effect on CDK9 protein expression in human U2OS cells at 2.5 to 20 uM incubated for 48 hrs by Western blot analysis; type: functional, cell-based; conditions: dose 2.5-20 µM; outline: as §1
# KHOS/NP [16] = test: Effect on CDK9 protein expression in human KHOS/NP cells at 2.5 to 20 uM incubated for 48 hrs by Western blot analysis; type: functional, cell-based; conditions: dose 2.5-20 µM; outline: as §1
# U2OS [17] = test: Induction of apoptosis in human U2OS cells assessed as viable cells at 10 uM by Annexin V/PI staining based flow cytometry analysis (reference value: 94.5%); type: functional; conditions: read-out: Activity
# U2OS [18] = test: Induction of apoptosis in human U2OS cells assessed as early apoptotic cells at 10 uM by Annexin V/PI staining based flow cytometry analysis (reference value: 5%); type: functional
# U2OS [19] = test: Induction of apoptosis in human U2OS cells assessed as late apoptotic cells at 10 uM by Annexin V/PI staining based flow cytometry analysis (reference value: 0.4%); type: functional
# U2OS [20] = test: Induction of apoptosis in human U2OS cells assessed as dead cells at 10 uM by Annexin V/PI staining based flow cytometry analysis (reference value: 0.1%); type: functional
# KHOS/NP [21] = test: Induction of apoptosis in human KHOS/NP cells assessed as viable cells at 10 uM by Annexin V/PI staining based flow cytometry analysis (reference value: 94.1%); type: functional; conditions: read-out: Activity
# KHOS/NP [22] = test: Induction of apoptosis in human KHOS/NP cells assessed as early apoptotic cells at 10 uM by Annexin V/PI staining based flow cytometry analysis (reference value: 5.3%); type: functional
# KHOS/NP [23] = test: Induction of apoptosis in human KHOS/NP cells assessed as late apoptotic cells at 10 uM by Annexin V/PI staining based flow cytometry analysis (reference value: 0.3%); type: functional
# U2OS [24] = test: Inhibition of colony formation in human U2OS cells assessed as reduction in colony number and size incubated for 12 days by Giemsa staining based analysis; type: functional, cell-based; conditions: dose 5-10 µM, time 12.0 day
# Outline: (§4)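 Seeded at 150 cells/well in 12-well plates with 0, 5 or 10 μM inhibitor; 12 days at 37 °C. Colonies fixed 10 min in methanol, stained 20 min with 10% Giemsa and photographed.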
# KHOS/NP [25] = test: Inhibition of colony formation in human KHOS/NP cells assessed as reduction in colony number and size incubated for 12 days by Giemsa staining based analysis; type: functional, cell-based; conditions: dose 5-10 µM, time 12.0 day; outline: as §4
# U2OS [26] = test: Inhibition of cell migration in human U2OS cells at 10 uM by wound healing assay; type: functional, cell-based; conditions: time 24-72 hrs
# Outline: (§5)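 Monolayers of 4 × 10^5 cells/well in 6-well plates, grown overnight, scratched with two parallel lines, then exposed to 10 μM in 2% FBS medium for 72 h. Photographed at 0, 24, 48, 72 h; width measured at five sites per image. Migration distance = (width at 0 h − width at time point)/2.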
# KHOS/NP [27] = test: Inhibition of cell migration in human KHOS/NP cells at 10 uM by wound healing assay; type: functional, cell-based; conditions: time 24-72 hrs; outline: as §5
# U2OS [28] = test: Antitumor activity against human U2OS cells cultured as 3D spheroids assessed as reduction in spheroid diameter at 10 uM incubated for 12 days with media replacement for every 24 to 48 hrs and measured every 2 days by Calcein AM staining based fluorescence microscopic analysis relative to control; type: functional; parameters: scale not given: the % may be the effect or the level left; conditions: time 12 day
# Outline: (§6)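 Spheroids grown in 3D hydrogel culture plates, 2 × 10^5 cells/well, with 10 μM inhibitor added at seeding; untreated cells as blank control. 37 °C, 5% CO2, medium changed every 24–48 h. Diameter photographed every 2 days; at 12 days spheroids harvested, stained 15 min with 0.25 μM Calcein AM and imaged by fluorescence microscopy. Mean ± SE of 2 experiments in triplicate.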
# KHOS/NP [29] = test: Antitumor activity against human KHOS/NP cells cultured as 3D spheroids assessed as reduction in spheroid diameter at 10 uM incubated for 12 days with media replacement for every 24 to 48 hrs and measured every 2 days by Calcein AM staining based fluorescence microscopic analysis relative to control; type: functional; parameters: scale not given: the % may be the effect or the level left; conditions: time 12 day; outline: as §6
structure (smiles),measurement,setting,value
COc1ccccc1-c1cc(Nc2cccc(CS(N)(=O)=O)c2)ncn1,Activity,U2OS [1],inactive
same,IC50,U2OS [2]; 120 h,5.8 µM
same,Activity,U2OS [2]; time 5.0 day,Dose-Dependent Effect
same,IC50,KHOS/NP [3]; 120 h,6.5 µM
same,Activity,KHOS/NP [3]; time 5.0 day,Dose-Dependent Effect
same,Activity,U2OS [4],Dose-Dependent Effect
same,Activity,KHOS/NP [5],Dose-Dependent Effect
same,Activity,U2OS [6],Dose-Dependent Effect
same,Activity,KHOS/NP [7],Dose-Dependent Effect
same,inhibition,[8],Dose-Dependent Effect
same,inhibition,[9],Dose-Dependent Effect
same,inhibition,[10],Dose-Dependent Effect
same,inhibition,[11],Dose-Dependent Effect
same,inhibition,[12],Dose-Dependent Effect
same,inhibition,[13],Dose-Dependent Effect
same,Activity,KHOS/NP [14],inactive
same,Activity,U2OS [15],inactive
same,Activity,KHOS/NP [16],inactive
same,viability at 10 µM,U2OS [17],91.8%
same,Activity,U2OS [18],6.4%
same,Activity,U2OS [19],1.5%
same,Activity,U2OS [20],0.3%
same,viability at 10 µM,KHOS/NP [21],88.5%
same,Activity,KHOS/NP [22],2.8%
same,Activity,KHOS/NP [23],6%
same,inhibition,U2OS [24],Dose-Dependent Effect
same,inhibition,KHOS/NP [25],Dose-Dependent Effect
same,inhibition,U2OS [26],Dose-Dependent Effect
same,inhibition,KHOS/NP [27],Dose-Dependent Effect
same,Activity,U2OS [28],57.4%
same,Activity,KHOS/NP [29],48.8%
